Molecules are shown by their SMILES. Calls of active or inactive are those of the source. No cut-off for these calls is given here.

Drawing on ChEMBL document CHEMBL1138555, “N-acylated and N,N'-diacylated imidazolidine-2-thione derivatives and N,N'-diacylated tetrahydropyrimidine-2(1H)-thione analogues: synthesis and antiproliferative activity” (Eur J Med Chem, 2009), this text covers Activity for seven compounds.

The subject of this assay is Human immunodeficiency virus 1. In words: Antiviral activity against HIV1 in human MT4 cells assessed as prevention of virus-induced cytopathogenicity. In kind it is functional, organism-based. In short, it runs like this: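 MT-4 cells, 1 × 10⁴ per well, with serial compound dilutions from a 100 mM DMSO stock. Infected with HIV-1 at 100 CCID50. Four-day incubation at 37 °C, then viable cells measured by MTT. Read-out is inhibition of virus-induced cytopathogenicity, assessed at non-cytotoxic concentrations.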
In general terms: Protection from cytopathic effect is a common read-out in antiviral testing.

With `CC(C)(C)C(=O)/C(C#N)=C/N1CCNC1=S`, the outcome was inactive. The result for `CC(=O)C(=CN1CCNC1=S)C(C)=O` reads “inactive”; that for `N#C/C(=C\N1CCNC1=S)C(=O)c1ccccc1`, “inactive”. Regarding `O=C(C(=CN1CCNC1=S)C(=O)c1ccccc1)c1ccccc1`, the outcome was inactive.

Consider `N#C/C(=C\N1CCNC1=S)C(=O)Nc1ccc(Cl)cc1`, for which the outcome was inactive. The result for `CCOC(=O)/C(=C/N1CCNC1=S)C(=O)c1ccccc1` reads “inactive”; that for `N#CC(C#N)=CN1CCNC1=S`, “inactive”.
